Assay: Toxicity liver stage against HepG2, at 10uM
Type: cell-based
Design: test concentration 10 uM, cell line HepG2-A16-CD81EGFP
Settings: human, HepG2-A16-CD81EGFP cells; read-out: INHIBITION
In short: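 Uninfected HepG2-A16-CD81EGFP cells, 3 × 10^3 per well, 1536-well, plated on prespotted compound at 10 μM final, parasite-free screening media added to match infected plates; puromycin 10 μM positive, DMSO 0.5% negative; run in parallel with 48 h PbLuc assay at 37 °C, 5% CO2; viability by CellTiter-Glo luminescence, normalized to controls.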

Structure (SMILES) | cytotoxicity at 10 µM [%]
c1cc(-c2noc([C@@H]3CCCN3C3CCC3)n2)cc(N2CCCC2)n1 | 5.94
COc1ccc(C2OC(COc3ccc(C)cc3)=NN2C(C)=O)cc1 (centres undefined) | -6.19
Cc1cccc(CC(=O)Nc2cnn(C3CCOC3)c2)c1 (centres undefined) | -0.813
Cc1ccccc1NC(=O)N1CC[C@@H]2CN(CC(C)C)S(=O)(=O)[C@@H]2CC1 | -0.567
Cc1ccc(C(=O)N2C[C@@H]3CN(c4ncccn4)C[C@@H]3C2)cc1 | 9.34
O=C(C1CCOC1)N1CCc2ncnc(C3CC3)c2CC1 (centres undefined) | -2.62
Cc1nn(C)cc1CN(C)C(=O)c1cccnc1 | 0.992
Cc1cc(-c2ccc(=O)n(CCNC(=O)C3CCCCC3)n2)c(C)o1 | -3.73
O=C(CCC(=O)Nc1ccccc1)NCC(=O)c1ccc(F)cc1F | -0.493
NC(=O)CN(Cc1ncc(-c2ccc(F)cc2)o1)C1CCCC1 | -6.19
COc1ccc(CNCC2CN(C3CC3)CCO2)cc1OC (centres undefined) | -17
CCc1nc(CCNC(=O)NC2CCC(=O)N(C)C2)sc1C (centres undefined) | 2.78
CCOC(=O)c1c(NC(=O)CN2CCN(C(C)=O)CC2)sc(C)c1C | 1.15
CCCc1noc(CCC(=O)N2CCCC2Cn2cc(C)cn2)n1 (centres undefined) | -1.11
COc1ccc2c(c1)CCCN(C(C)C(=O)N1CCCC1)C2 (centres undefined) | 10.9
CC(CCSc1ccccc1)N1CCN(C(=O)c2ccccc2O)CC1 (centres undefined) | 8.97
Cc1cnn(CCNC(C)C(=O)NCCc2cccs2)c1 (centres undefined) | -9.38
CCN1CCOC(CNCc2c(Cl)nc3ccccn23)C1 (centres undefined) | 0.174
Cc1nc(NC(=O)NCCCN2CCC(C(N)=O)CC2)sc1C | 0.902
O=C1OCCN1CCOc1nc(-c2ccccc2Cl)no1 | -11.3
CC(Oc1ccccc1C(F)(F)F)C(=O)NS(=O)(=O)C(C)C (centres undefined) | -7.19
CCCOCC1CCN(C(=O)Cn2ncc(N3CCCC3)cc2=O)C1 (centres undefined) | 3.41

Structure (SMILES) | cytotoxicity at 10 µM [%]
O=C(C1CCC1)N1CCN(Cc2ccc(F)cc2)[C@H]2CS(=O)(=O)C[C@H]21 | 1.65
N[C@H]1c2ccccc2C[C@@H]1NC(=O)C1CCN(Cc2ccco2)CC1 | -8.57
O=C(N[C@@H]1CCN(C(=O)C2CCOCC2)C[C@H]1O)c1ccccn1 | -2.88
Cc1nc2c(c(N[C@@H](CO)C(N)=O)n1)Cc1ccccc1OC2 | 2.8
CN(C)CCN(C)c1nc(CCc2ccccc2)nc2c1cnn2C | 0.562
Cc1ccccc1-c1ncc(CNCc2csc(C(C)C)n2)s1 | 0.264
O=C(CCC1CCN(C(=O)c2cc[nH]c2)CC1)NCc1cccc(Cl)c1 | -2.11
Cc1ccc(-n2c(COCC(=O)O)nc3c(C)cccc32)nc1 | 2.43
COc1ccccc1CNC(=O)CN(C)C(C)c1ccon1 (centres undefined) | -4.29
CCNc1cc2c(nn1)CCN(C(=O)c1ccc3c(c1)OCO3)C2 | -13.5
CCc1ccc(C(=O)N2CCN(CCO)CC2)o1 | -5.22
CCc1nc2n(n1)CC(NCC(=O)Nc1cc(C(C)(C)C)no1)CC2 (centres undefined) | -9.26
Cc1ccccc1CN(C)C(=O)CN1CCOC(Cn2cncn2)C1 (centres undefined) | -1.07
CC(Cn1cccn1)NC(=O)CCC(=O)c1cccs1 (centres undefined) | -2.39
N#Cc1ccc(S(=O)(=O)N2CSCC2C(=O)NCC(F)(F)F)cc1 (centres undefined) | -7.6
CCOC(=O)N1CCCC2(CCCNC2)C1 (centres undefined) | 2.11
C[C@@H]1CN(Cc2cccc(F)c2)C[C@]12CCN(Cc1cccnc1)C2=O | -2.6
COCCN1CCC2(CC1)CC(NC(=O)COC)c1ccccc1O2 (centres undefined) | -8.43
CC(C)NC(=O)C1CCC2(CCN(Cc3cnn(C)c3)CC2)C1 (centres undefined) | 2.77
CN(C)C(=O)N1CC2(CCN(CC3CC3)CC2)c2cc(F)ccc21 | -1.54
CNC(=O)CN1CC[C@H]2CN(C(=O)c3ccc(C)nc3)C[C@H]2C1 | 1.61
CCCNc1c(NC(=O)NCCCOC)c(=O)oc2ccccc12 | -4.52

Reference: ChEMBL document CHEMBL4513216, “Probing the Open Global Health Chemical Diversity Library for Multistage-Active Starting Points for Next-Generation Antimalarials” (ACS Infect Dis, 2020)
